Test [1] concerns P338. The experiment in a line: Antitumor activity against P338 leukemia cells measured as T/C(average survival time of treated mice/control mice*100)at 6.25 mg/kg, ip optimal dose on day 1 in mice. Type of test: functional. The following applies: Mus musculus, 24 h, route intraperitoneal. The method in brief:
(§1)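 Groups of five CD2F1 mice were inoculated ip with 10⁶ P388 lymphocytic leukemia cells on day 0. Drug was given as a single ip injection on day 1, following NCI protocols. %T/C = (average survival time of treated mice / control mice) × 100, taken at the optimal dose; the toxic dose level was also recorded.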

In test [2] the test system is P338. Put plainly: Antitumor activity against P338 leukemia cells measured as T/C(average survival time of treated mice/control mice*100)at 6.25 mg/kg, ip optimal dose on days 1-5 in mice. Type of test: functional. The following applies: Mus musculus, route intraperitoneal. Summed up: (§2)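 Five CD2F1 mice per group received 10⁶ P388 lymphocytic leukemia cells ip on day 0. Drug was given ip daily on days 1–5, following NCI protocols. %T/C is mean survival time of treated over control mice × 100, taken at the optimal dose; the toxic dose level was also recorded.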

Test [3] relates to P338. Put plainly: Antitumor activity against P338 leukemia cells measured as toxic level at 6.25 mg/kg, ip optimal dose on day 1 in mice. Type of test: functional, Mus musculus. Particulars: route intraperitoneal. Summed up:
(§3)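 Groups of five mice were inoculated ip with 10⁶ P388 (P338) lymphocytic leukemia cells on day 0. The drug was given as a single ip injection on day 1, following NCI protocols. Optimal dose, maximum % T/C and toxic level are in mg/kg. % T/C = (average survival time of treated mice / control mice) × 100.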

Test [4] concerns P338. Put plainly: Antitumor activity against P338 leukemia cells measured as toxic level at 6.25 mg/kg, ip optimal dose on days 1-5 in mice. Type of test: functional, Mus musculus. The following applies: route intraperitoneal. Summed up:
(§4)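 Groups of five mice were inoculated ip with 10⁶ P388 (P338) lymphocytic leukemia cells on day 0. Drug was injected ip daily on days 1–5, following NCI protocols. Optimal dose, maximum % T/C and toxic level are in mg/kg. % T/C = (average survival time of treated mice / control mice) × 100.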

Test [5] relates to P338. Put plainly: Antitumor activity against P338 leukemia cells measured as T/C(average survival time of treated mice/control mice*100)at 25 mg/kg, ip optimal dose on day 1 in mice. Type of test: functional. The following applies: Mus musculus, 24 h, route intraperitoneal. The method in brief: as §1
Test [6] concerns P338. Put plainly: Antitumor activity against P338 leukemia cells measured as toxic level at 25 mg/kg, ip optimal dose on day 1 in mice. Type of test: functional, Mus musculus. Particulars: route intraperitoneal. The method in brief:
as §3

In test [7] the test system is P338. The experiment in a line: Antitumor activity against P338 leukemia cells measured as toxic level at 3.12 mg/kg, ip optimal dose on day 1 in mice. Type of test: functional, Mus musculus. Particulars: route intraperitoneal. The method in brief:
as §3

The test system of test [8] is P338. The experiment in a line: Antitumor activity against P338 leukemia cells measured as T/C at 3.12 mg/kg, ip optimal dose on day 1 in mice. Type of test: functional. The following applies: Mus musculus, 24 h, route intraperitoneal. Summed up:
as §1

Test [9] deals with P338. Put plainly: Antitumor activity against P338 leukemia cells measured as T/C(average survival time of treated mice/control mice*100)at 12.5 mg/kg, ip optimal dose on days 1-5 in mice. Type of test: functional. The following applies: Mus musculus, route intraperitoneal. The method in brief: as §2
The test system of test [10] is P338. The experiment in a line: Antitumor activity against P338 leukemia cells measured as toxic level at 12.5 mg/kg, ip optimal dose on days 1-5 in mice. Type of test: functional, Mus musculus. The following applies: route intraperitoneal. Summed up:
as §4

In test [11] the test system is P338. Put plainly: Antitumor activity against P338 leukemia cells measured as toxic level at 1.56 mg/kg, ip optimal dose on days 1-5 in mice. Type of test: functional, Mus musculus. The following applies: route intraperitoneal. Summed up:
as §4

For test [12], the system named is P338. The experiment in a line: Antitumor activity against P338 leukemia cells measured as T/C(average survival time of treated mice/control mice*100)at 1.56 mg/kg, ip optimal dose on days 1-5 in mice. Type of test: functional. Particulars: Mus musculus, route intraperitoneal. The method in brief:
as §2

Test [13] has as its system P338. The experiment in a line: Antitumor activity against P338 leukemia cells measured as T/C(average survival time of treated mice/control mice*100)at 0.4 mg/kg, ip optimal dose on days 1-5 in mice. Type of test: functional. Particulars: Mus musculus, route intraperitoneal. The method in brief: as §2
Test [14] concerns P338. Put plainly: Antitumor activity against P338 leukemia cells measured as toxic level at 0.4 mg/kg, ip optimal dose on day 1 in mice. Type of test: functional, Mus musculus. The following applies: route intraperitoneal. The method in brief:
as §3

In test [15] the test system is P338. Put plainly: Antitumor activity against P338 leukemia cells measured as T/C(average survival time of treated mice/control mice*100)at 0.4 mg/kg, ip optimal dose on day 1 in mice. Type of test: functional. The following applies: Mus musculus, 24 h, route intraperitoneal. Summed up: as §1
The test system of test [16] is P338. The experiment in a line: Antitumor activity against P338 leukemia cells measured as toxic level at 0.4 mg/kg, ip optimal dose on days 1-5 in mice. Type of test: functional, Mus musculus. Particulars: route intraperitoneal. The method in brief:
as §4

Test [17] deals with P338. Put plainly: Antitumor activity against P338 leukemia cells measured as T/C(average survival time of treated mice/control mice*100)at 3.12 mg/kg, ip optimal dose on days 1-5 in mice. Type of test: functional. The following applies: Mus musculus, route intraperitoneal. Summed up:
as §2

Test [18] has as its system P338. The experiment in a line: Antitumor activity against P338 leukemia cells measured as toxic level at 3.12 mg/kg, ip optimal dose on days 1-5 in mice. The following applies: route intraperitoneal. Type of test: functional, Mus musculus. The method in brief:
as §4

Test [19] has as its system P338. The experiment in a line: Antitumor activity against P338 leukemia cells measured as toxic level at 25 mg/kg, ip optimal dose on days 1-5 in mice. Type of test: functional, Mus musculus. The following applies: route intraperitoneal. The method in brief: as §4
Test [20] concerns P338. Put plainly: Antitumor activity against P338 leukemia cells measured as T/C(average survival time of treated mice/control mice*100)at 25 mg/kg, ip optimal dose on days 1-5 in mice. Type of test: functional. Particulars: Mus musculus, route intraperitoneal. The method in brief:
as §2

The source of these data is ChEMBL document CHEMBL1124278, “Heterocyclic quinones with potential antitumor activity. 2. Synthesis and antitumor activity of some benzimidazole-4,7-dione derivatives” (1988).

For the compound `O=C1C=CC(=O)c2[nH]cnc21`, the figures for the survival at 6.25 mg/kg in the test with P338 [1] and with P338 [2] were 105% and 110%, respectively. The Toxic level with P338 [3] stood at 12.5 mg/kg; in the test with P338 [4] it was 25 mg/kg.
As for `CC1=C(C)C(=O)c2c(ncn2C)C1=O`, the survival at 25 mg/kg in the test with P338 [5] came out at 95%. This compound also returned a Toxic level with P338 [6] of 100 mg/kg.
Consider `O=C1C=CC(=O)c2[nH]c(CO)nc21`, for which the Toxic level in the test on P338 [7] and in the test with P338 [4] was 12.5 mg/kg throughout. Also, in the test with P338 [8], the survival at 3.12 mg/kg is 105%. In the test with P338 [2], this compound showed a survival at 6.25 mg/kg of 110%.
`CC1=C(C)C(=O)c2[nH]c(C)nc2C1=O` gave a survival at 12.5 mg/kg in the test with P338 [9] of 110%. This compound yielded a Toxic level with P338 [10] of 100 mg/kg.
In turn, `CCn1cnc2c1C(=O)C(C)=C(C)C2=O` came in with a survival at 25 mg/kg in the test with P338 [5] of 100%. In the test with P338 [6], this compound yielded a Toxic level of 100 mg/kg.
Turning to `O=C1C(Br)=C(Br)C(=O)c2[nH]cnc21`, the Toxic level in the test on P338 [11] was 12.5 mg/kg. In addition, in the test with P338 [12], the survival at 1.56 mg/kg amounted to 130%.
Turning to `Cn1cnc2c1C(=O)C=CC2=O`, the survival at 0.4 mg/kg is 95% in the test with P338 [13] and 76% in the test with P338 [15]. For the same compound, the Toxic level in the test on P338 [14] worked out at 3.12 mg/kg; in the test with P338 [16], 6.25 mg/kg.
`O=C1C(CCl)=CC(=O)c2[nH]cnc21` returned a survival at 3.12 mg/kg in the test with P338 [17] of 95%. In the test with P338 [18], this compound gave a Toxic level of 12.5 mg/kg.
On to `O=C1C(Br)=C(N2CC2)C(=O)c2[nH]cnc21`, for which the survival at 6.25 mg/kg in the test on P338 [2] worked out at 156%. The compound further registered a Toxic level in the test with P338 [4] of 12.5 mg/kg.
Compound `O=C1C(Cl)=CC(=O)c2[nH]cnc21` gave a survival at 6.25 mg/kg with P338 [1] of 117%. This compound also had a Toxic level with P338 [3] of 12.5 mg/kg.
For the compound `CC1CN1C1=C(Br)C(=O)c2[nH]cnc2C1=O` (stereo not given), the survival at 6.25 mg/kg with P338 [2] was found to be 136%. Also, in the test on P338 [4], the Toxic level is 12.5 mg/kg.
On the same counts, the results for `O=C(Nc1ccccc1)OCc1nc2c([nH]1)C(=O)C=CC2=O` are 146% and 25 mg/kg.
`Cc1nc2c([nH]1)C(=O)C=CC2=O` had a survival at 3.12 mg/kg in the test with P338 [17] of 100%. For the same compound, the Toxic level with P338 [18] was found to be 6.25 mg/kg.
As for `NC1=C(Br)C(=O)c2[nH]cnc2C1=O`, the survival at 6.25 mg/kg in the test on P338 [2] came to 154%. The Toxic level with P338 [4] amounted to 25 mg/kg.
In the test on P338 [19], `CC1=C(C)C(=O)c2[nH]cnc2C1=O` yielded a Toxic level of 200 mg/kg. The survival at 25 mg/kg with P338 [20] was determined as 130%.
As for `O=C1C=C(NCc2ccccc2)C(=O)c2[nH]cnc21`, in the test on P338 [17], the survival at 3.12 mg/kg stood at 105%. For the same compound, the survival at 25 mg/kg in the test with P338 [5] turned out to be 90%. Besides, the results for the Toxic level in the test on P338 [6] and with P338 [18] were 100 mg/kg and 150 mg/kg, respectively.
